Source: ChEMBL document CHEMBL1268917, “Synthesis and biological evaluation of radio-iodinated benzimidazoles as SPECT imaging agents for NR2B subtype of NMDA receptor” (Bioorg Med Chem, 2010)

Tests used:
[1] = target: Glutamate receptor ionotropic, NMDA 2B (Rattus norvegicus) (UniProt Q00960); experiment: Binding affinity to NR2B receptor in rat cerebral cortex at 0.09 to 0.14 nM after 30 mins by autoradiography in presence of prazosin relative to control; type: tissue-based; conditions: tested as the 125I-labelled form
Procedure, shortened: (§1)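 Rinsed three times 3 min in cold buffer with 1% BSA, dipped in cold water, air-dried, exposed to imaging plates; PSL per mm² in ROIs. Expressed as % control binding; at least triplicate slices from three rats.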

[2] = target: Glutamate receptor ionotropic, NMDA 2B (Rattus norvegicus) (UniProt Q00960); experiment: Binding affinity to NR2B receptor in rat hippocampus at 0.09 to 0.14 nM after 30 mins by autoradiography in presence of prazosin relative to control; type: tissue-based; conditions: tested as the 125I-labelled form; procedure, shortened: as §1
[3] = target: Glutamate receptor ionotropic, NMDA 2B (Rattus norvegicus) (UniProt Q00960); experiment: Binding affinity to NR2B receptor in rat cerebellum at 0.09 to 0.14 nM after 30 mins by autoradiography in presence of prazosin relative to control; type: tissue-based; conditions: tested as the 125I-labelled form; procedure, shortened: as §1
[4] = target: Glutamate receptor ionotropic, NMDA 2B (Rattus norvegicus) (UniProt Q00960); experiment: Binding affinity to NR2B receptor in rat cerebral cortex at 0.09 to 0.14 nM after 30 mins by autoradiography in presence of DTG relative to control; type: tissue-based; conditions: tested as the 125I-labelled form; procedure, shortened: as §1
[5] = target: Glutamate receptor ionotropic, NMDA 2B (Rattus norvegicus) (UniProt Q00960); experiment: Binding affinity to NR2B receptor in rat hippocampus at 0.09 to 0.14 nM after 30 mins by autoradiography in presence of DTG relative to control; type: tissue-based; conditions: tested as the 125I-labelled form; procedure, shortened: as §1
[6] = target: Glutamate receptor ionotropic, NMDA 2B (Rattus norvegicus) (UniProt Q00960); experiment: Binding affinity to NR2B receptor in rat cerebellum at 0.09 to 0.14 nM after 30 mins by autoradiography in presence of DTG relative to control; type: tissue-based; conditions: tested as the 125I-labelled form; procedure, shortened: as §1
[7] = target: Glutamate receptor ionotropic, NMDA 2B (Rattus norvegicus, UniProt Q00960); experiment: Displacement of [3H]ifenprodil from NR2B receptor in rat cortical synaptic membranes; type: cell membranes, Membrane
[8] = Octanol-buffer partition coefficient, log D of the compound at pH 7.4; type: physicochemical
[9] = Lipophilicity, log P of the compound; type: physicochemical; conditions: octanol/water
[10] = target: Glutamate receptor ionotropic, NMDA 2B (Rattus norvegicus) (UniProt Q00960); experiment: Binding affinity to NR2B receptor in rat cerebral cortex at 0.09 to 0.14 nM after 30 mins by autoradiography in presence of Ro-256981 relative to control; type: tissue-based; conditions: tested as the 125I-labelled form; procedure, shortened: as §1
[11] = target: Glutamate receptor ionotropic, NMDA 2B (Rattus norvegicus) (UniProt Q00960); experiment: Binding affinity to NR2B receptor in rat hippocampus at 0.09 to 0.14 nM after 30 mins by autoradiography in presence of Ro-256981 relative to control; type: tissue-based; conditions: tested as the 125I-labelled form; procedure, shortened: as §1
[12] = target: Glutamate receptor ionotropic, NMDA 2B (Rattus norvegicus) (UniProt Q00960); experiment: Binding affinity to NR2B receptor in rat cerebellum at 0.09 to 0.14 nM after 30 mins by autoradiography in presence of Ro-256981 relative to control; type: tissue-based; conditions: tested as the 125I-labelled form; procedure, shortened: as §1

Sequence of Glutamate receptor ionotropic, NMDA 2B (Rattus norvegicus) (Q00960 27-1482 limits assumed): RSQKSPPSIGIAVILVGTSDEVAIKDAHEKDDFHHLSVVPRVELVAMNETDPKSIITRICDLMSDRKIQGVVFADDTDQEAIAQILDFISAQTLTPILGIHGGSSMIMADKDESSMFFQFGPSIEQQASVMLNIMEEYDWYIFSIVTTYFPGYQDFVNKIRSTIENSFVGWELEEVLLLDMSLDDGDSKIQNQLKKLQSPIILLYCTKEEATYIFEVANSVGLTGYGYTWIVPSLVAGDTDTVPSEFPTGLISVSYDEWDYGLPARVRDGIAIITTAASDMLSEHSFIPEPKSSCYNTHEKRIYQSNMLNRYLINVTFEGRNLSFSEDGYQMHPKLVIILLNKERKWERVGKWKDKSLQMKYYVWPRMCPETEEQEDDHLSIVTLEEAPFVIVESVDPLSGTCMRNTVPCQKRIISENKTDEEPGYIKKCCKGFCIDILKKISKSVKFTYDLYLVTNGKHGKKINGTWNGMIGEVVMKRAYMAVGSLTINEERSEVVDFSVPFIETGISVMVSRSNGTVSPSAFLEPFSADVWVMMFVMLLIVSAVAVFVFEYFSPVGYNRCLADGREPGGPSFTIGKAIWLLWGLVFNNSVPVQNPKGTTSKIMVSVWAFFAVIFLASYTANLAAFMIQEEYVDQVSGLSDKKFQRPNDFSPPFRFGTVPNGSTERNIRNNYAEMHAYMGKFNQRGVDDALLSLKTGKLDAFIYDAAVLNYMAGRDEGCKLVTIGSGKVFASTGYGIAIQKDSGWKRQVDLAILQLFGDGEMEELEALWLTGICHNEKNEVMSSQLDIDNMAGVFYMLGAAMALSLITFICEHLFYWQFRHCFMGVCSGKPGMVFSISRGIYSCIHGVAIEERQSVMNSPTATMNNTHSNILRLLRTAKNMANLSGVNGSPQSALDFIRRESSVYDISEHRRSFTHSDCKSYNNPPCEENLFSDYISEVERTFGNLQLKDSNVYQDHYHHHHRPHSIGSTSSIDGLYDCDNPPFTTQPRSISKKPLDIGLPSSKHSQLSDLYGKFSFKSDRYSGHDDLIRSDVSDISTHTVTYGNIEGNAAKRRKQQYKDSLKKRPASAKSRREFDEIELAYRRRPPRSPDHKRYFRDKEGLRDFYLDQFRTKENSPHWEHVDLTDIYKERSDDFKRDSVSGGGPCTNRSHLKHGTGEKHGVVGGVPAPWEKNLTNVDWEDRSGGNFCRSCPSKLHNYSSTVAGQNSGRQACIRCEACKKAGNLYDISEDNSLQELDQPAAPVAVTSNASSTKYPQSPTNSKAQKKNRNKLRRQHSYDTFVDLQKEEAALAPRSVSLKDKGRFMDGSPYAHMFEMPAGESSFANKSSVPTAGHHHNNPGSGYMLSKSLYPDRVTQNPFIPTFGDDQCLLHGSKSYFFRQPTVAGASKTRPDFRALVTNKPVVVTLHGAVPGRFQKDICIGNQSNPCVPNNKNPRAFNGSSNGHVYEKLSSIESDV
Sequence of Glutamate receptor ionotropic, NMDA 2B (Q00960 whole entry): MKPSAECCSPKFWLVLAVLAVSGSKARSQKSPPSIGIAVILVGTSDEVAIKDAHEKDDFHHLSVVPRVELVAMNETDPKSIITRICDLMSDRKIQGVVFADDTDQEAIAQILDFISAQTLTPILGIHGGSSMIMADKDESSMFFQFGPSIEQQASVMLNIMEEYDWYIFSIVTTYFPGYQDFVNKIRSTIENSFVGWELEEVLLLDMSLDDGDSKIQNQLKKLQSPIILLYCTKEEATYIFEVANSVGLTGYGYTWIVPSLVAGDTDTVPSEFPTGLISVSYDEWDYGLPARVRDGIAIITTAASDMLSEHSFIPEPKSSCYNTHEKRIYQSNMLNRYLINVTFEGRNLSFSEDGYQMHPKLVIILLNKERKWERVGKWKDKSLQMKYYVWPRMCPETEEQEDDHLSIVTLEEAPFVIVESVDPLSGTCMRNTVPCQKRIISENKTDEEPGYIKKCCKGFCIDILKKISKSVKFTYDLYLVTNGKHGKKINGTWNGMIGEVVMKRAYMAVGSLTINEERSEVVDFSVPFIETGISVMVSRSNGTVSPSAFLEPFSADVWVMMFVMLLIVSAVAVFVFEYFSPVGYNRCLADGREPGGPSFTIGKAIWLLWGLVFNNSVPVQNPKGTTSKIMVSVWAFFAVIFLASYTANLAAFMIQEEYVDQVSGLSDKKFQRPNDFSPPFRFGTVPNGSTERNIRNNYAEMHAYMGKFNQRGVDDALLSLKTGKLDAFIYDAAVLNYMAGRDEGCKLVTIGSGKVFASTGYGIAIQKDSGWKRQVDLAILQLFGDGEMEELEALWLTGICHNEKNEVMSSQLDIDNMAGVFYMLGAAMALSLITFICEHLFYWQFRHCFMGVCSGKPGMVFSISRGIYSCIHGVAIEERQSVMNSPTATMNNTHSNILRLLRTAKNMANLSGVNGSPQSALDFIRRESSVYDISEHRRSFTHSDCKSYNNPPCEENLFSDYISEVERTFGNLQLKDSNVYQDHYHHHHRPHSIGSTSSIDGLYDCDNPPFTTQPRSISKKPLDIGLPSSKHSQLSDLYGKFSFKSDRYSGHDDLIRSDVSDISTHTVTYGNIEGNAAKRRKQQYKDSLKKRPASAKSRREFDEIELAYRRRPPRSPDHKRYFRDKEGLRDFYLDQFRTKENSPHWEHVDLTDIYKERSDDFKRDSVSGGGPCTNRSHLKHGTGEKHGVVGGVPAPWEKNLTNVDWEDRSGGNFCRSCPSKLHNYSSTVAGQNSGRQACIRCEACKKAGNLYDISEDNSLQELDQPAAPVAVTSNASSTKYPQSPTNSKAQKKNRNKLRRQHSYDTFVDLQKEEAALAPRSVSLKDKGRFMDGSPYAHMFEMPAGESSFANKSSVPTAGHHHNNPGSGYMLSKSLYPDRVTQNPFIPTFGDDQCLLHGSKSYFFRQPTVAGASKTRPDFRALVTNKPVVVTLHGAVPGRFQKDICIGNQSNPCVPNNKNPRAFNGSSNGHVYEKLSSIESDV

Activity [1]: 92.8%
Activity [2]: 95.5%
Activity [3]: 97%
Activity [4]: 93%
Activity [5]: 108%
Activity [6]: 104%
Ki [7]: 5.75 nM
logD [8]: 3.54
logP [9]: 3.54
Activity [10]: 58.1%
Activity [11]: 59%
Activity [12]: 89.3%
Compound: CS(=O)(=O)Nc1ccc2nc(CN3CCC(Cc4ccc(I)cc4)CC3)[nH]c2c1
